From ChEMBL document CHEMBL3227984, “5-Substituted uracil arabinonucleosides as potential antiviral agents” (J Med Chem, 1979)
Activity calls are given as the source filed them. The rule behind the calls is not given here.

Legend:
[1] = Cytotoxicity against human skin fibroblasts assessed as inhibition of DNA synthesis by labeled thymidine/2'-deoxyuridine assay; conditions: skin fibroblast
Summary of the method: (§1)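 DNA synthesis in cultures (primary rabbit kidney cells or human skin fibroblasts) exposed to the analogues was monitored by incorporation of labeled thymidine or labeled 2'-deoxyuridine.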

Human alphaherpesvirus 1 [2] = assay: Antiviral activity against HSV1 KOS infected in human skin fibroblasts assessed as inhibition of virus-induced cytopathogenicity; assay type: functional, organism-based
[3] = Dissociation constant, pKa of the compound; assay type: physicochemical
Human alphaherpesvirus 1 [4] = assay: Antiviral activity against HSV1 KOS infected in primary rabbit kidney cells assessed as inhibition of virus-induced cytopathogenicity; assay type: functional
[5] = Cytotoxicity against human skin fibroblasts assessed as change in cell morphology; conditions: skin fibroblast
[6] = system: Vesicular stomatitis virus; assay: Antiviral activity against Vesicular stomatitis virus infected in primary rabbit kidney cells assessed as inhibition of virus-induced cytopathogenicity; assay type: functional
[7] = Cytotoxicity against primary rabbit kidney cells assessed as inhibition of DNA synthesis by labeled thymidine/2'-deoxyuridine assay; assay type: cell-based, Oryctolagus cuniculus; summary of the method: as §1
[8] = Cytotoxicity against primary rabbit kidney cells assessed as change in cell morphology; assay type: cell-based, Oryctolagus cuniculus

In the case of `O=c1[nH]c(=O)n([C@@H]2O[C@H](CO)[C@@H](O)[C@@H]2O)cc1[N+](=O)[O-]`, the Activity [1] is reported as “Non-toxic”, the Antiviral activity (Human alphaherpesvirus 1 [2]) is reported as “Active” and the pKa [3] is reported as 5.7. The ID50 (Human alphaherpesvirus 1 [4]) was greater than 6.9 ×10⁻⁴ M, the Activity [5] was “Non-toxic” and the ID50 [6] was greater than 1 ×10⁻⁴ M. For the same compound, the Activity [7] was “Non-toxic” and the Activity [8] was “Non-toxic”.

In the case of `N#Cc1cn([C@@H]2O[C@H](CO)[C@@H](O)[C@@H]2O)c(=O)[nH]c1=O`, the Activity [1] is reported as “Non-toxic”, the Antiviral activity (Human alphaherpesvirus 1 [2]) is reported as “Active” and the pKa [3] is reported as 6.8. For the same compound, the ID50 (Human alphaherpesvirus 1 [4]) was greater than 3.7 ×10⁻⁴ M, the Activity [5] was “Non-toxic” and the ID50 [6] was greater than 1 ×10⁻⁴ M. The Activity [7] was “Non-toxic” and the Activity [8] was “Non-toxic”.

For `O=c1[nH]c(=O)n([C@@H]2O[C@H](CO)[C@@H](O)[C@@H]2O)cc1O`, the Activity [1] was “Non-toxic”, the Antiviral activity (Human alphaherpesvirus 1 [2]) was “Active” and the pKa [3] was 7.8. The ID50 (Human alphaherpesvirus 1 [4]) was greater than 3.9 ×10⁻⁴ M, the Activity [5] was “Non-toxic” and the ID50 [6] was greater than 1 ×10⁻⁴ M. For the same compound, the Activity [7] was “Non-toxic” and the Activity [8] was “Non-toxic”.

Work on `O=c1[nH]c(=O)n([C@@H]2O[C@H](CO)[C@@H](O)[C@@H]2O)cc1I` yielded a pKa [3] of 8.

With `O=c1[nH]c(=O)n([C@@H]2O[C@H](CO)[C@@H](O)[C@@H]2O)cc1Br` the pKa [3] was 8.

For `Cc1cn([C@@H]2O[C@H](CO)[C@@H](O)[C@@H]2O)c(=O)[nH]c1=O`, the Antiviral activity (Human alphaherpesvirus 1 [2]) was “Active”, the ID50 (Human alphaherpesvirus 1 [4]) was 3.9 ×10⁻⁷ M and the Activity [5] was “Non-toxic”. For the same compound, the ID50 [6] was greater than 1 ×10⁻⁴ M and the Activity [8] was “Non-toxic”.

In the case of `O=c1ccn([C@@H]2O[C@H](CO)[C@@H](O)[C@@H]2O)c(=O)[nH]1` [ARAURIDINE], the Antiviral activity (Human alphaherpesvirus 1 [2]) is reported as “Active”, the ID50 (Human alphaherpesvirus 1 [4]) is reported as 4.1 ×10⁻⁵ M and the Activity [5] is reported as “Non-toxic”. For the same compound, the ID50 [6] was greater than 1 ×10⁻⁴ M and the Activity [8] was “Non-toxic”.
